ChEMBL document CHEMBL4342506 (ACS Med Chem Lett, 2020)
Calls of active or inactive are those of the source. The rule behind the calls is not given here.

Legend:
Neutrophil elastase = molecular target: T1, Neutrophil elastase (Homo sapiens, UniProt P08246); experiment: Inhibition of human neutrophil elastase using N-(OMe-succinyl)-Ala-Ala-Pro-Val-p-nitroanilide as substrate incubated for 15 mins followed by substrate addition and measured for every 30 sec for 30 mins by spectrophotometry
T1 sequence (P08246 whole entry): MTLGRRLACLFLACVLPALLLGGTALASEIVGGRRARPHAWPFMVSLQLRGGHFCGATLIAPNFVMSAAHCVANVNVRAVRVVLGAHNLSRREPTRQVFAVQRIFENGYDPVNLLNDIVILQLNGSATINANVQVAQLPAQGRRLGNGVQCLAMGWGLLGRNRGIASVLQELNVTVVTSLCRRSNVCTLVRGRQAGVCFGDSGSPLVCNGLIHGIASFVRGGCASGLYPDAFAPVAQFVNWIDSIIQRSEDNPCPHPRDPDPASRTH

BEAS-2B [1] = experiment: Cytoprotective activity in human BEAS2B cells assessed as reduction in HNE-induced cell death incubated for 24 hrs by MTT assay; type: functional, cell-based
Outline: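 BEAS-2B bronchial epithelial cells were cotreated with compound and 100 nM HNE for 24 h, and viability was read with MTT reagent.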

BEAS-2B [2] = experiment: Upregulation of IL-1beta in human BEAS2B cells incubated for 3 hrs by RT-qPCR analysis
[3] = Stability in human serum at 200 uM incubated for 24 hrs by HPLC-MS analysis; type: ADME, cell-free
Outline: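 Compound was incubated in human serum at 37 °C and followed over 24 h.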

[4] = Metabolic stability in human liver microsome assessed as half life at 200 uM in presence of NADPH incubated for 24 hrs by HPLC-MS analysis; type: ADME; conditions: liver microsomes
[5] = Metabolic stability in human liver microsomes at 200 uM incubated for 24 hrs by HPLC-MS analysis; type: ADME, Microsome
Outline: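 Compound was incubated with pooled human liver microsomes without NADPH for up to 24 h to assess NADPH-independent metabolism; mean ± SD, n = 3.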

SMILES	IC50 (Neutrophil elastase)	EC50 (BEAS-2B [1])	Activity (BEAS-2B [2])	Stability [3]	half-life at 200 µM [4]	Stability [5]
C/C=C1\NC(=O)[C@@H](NC(C)=O)[C@@H](C)OC(=O)[C@H](C(C)C)NC(=O)[C@H](Cc2ccc(O)cc2)N(C)C(=O)[C@H](Cc2ccccc2)N2C(=O)[C@H](CC[C@H]2O)NC1=O	10000 nM	–	–	–	–	–
C/C=C1\NC(=O)[C@@H](NC(=O)OC(C)(C)C)[C@@H](C)OC(=O)[C@H](C(C)C)NC(=O)[C@H](Cc2ccc(O)cc2)N(C)C(=O)[C@H](Cc2ccccc2)N2C(=O)[C@H](CC[C@H]2O)NC1=O	> 10000 nM	–	–	–	–	–
C/C=C1\NC(=O)[C@@H](NC(=O)[C@H](CCC(N)=O)NC(=O)CC2CCCCC2)[C@@H](C)OC(=O)[C@H](C(C)C)NC(=O)[C@H](Cc2ccc(O)cc2)N(C)C(=O)[C@H](Cc2ccccc2)N2C(=O)[C@H](CC[C@H]2O)NC1=O	103 nM	91 nM	Active	–	–	–
C/C=C1\NC(=O)[C@@H](NC(=O)[C@H](CCC(N)=O)NC(=O)CCCCC)[C@@H](C)OC(=O)[C@H](C(C)C)NC(=O)[C@H](Cc2ccc(O)cc2)N(C)C(=O)[C@H](Cc2ccccc2)N2C(=O)[C@H](CC[C@H]2O)NC1=O [LYNGBYASTATIN 7]	–	20 nM	Active	Stable	2 h	Stable
C/C=C1\NC(=O)[C@@H](NC(=O)[C@H](CCC(N)=O)NC(=O)CN2CCOCC2)[C@@H](C)OC(=O)[C@H](C(C)C)NC(=O)[C@H](Cc2ccc(O)cc2)N(C)C(=O)[C@H](Cc2ccccc2)N2C(=O)[C@H](CC[C@H]2O)NC1=O	197 nM	185 nM	inactive	–	–	–
